Measured values taken from PubChem BioAssay AID504504 (Broad Institute, 2011).
Records with an inconclusive call do not appear. Activity calls are given as the source filed them.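 The calls were made as follows: active = growth-lowering compounds whose fitted AC50 is at most ten times their top valid dose; inconclusive = flat fit with 30 to 70% inhibition, or unreliable fit; inactive = the rest.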

Tested on: not listed separately
Test: growth inhibition of resistant C. albicans CaCi-8, dose response, with fluconazole, powder samples, set 10 (AID 504504)
Conditions: C. albicans CaCi-8 + fluconazole, Alamar Blue growth, 48 h; at 26 µM (top of the series)
How it was run: (§1)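 Assay system: Candida albicans CaCi-8, a fluconazole-resistant clinical strain; quantity: inoculum OD600 0.00015; medium: defined RPMI 1640 medium with MOPS, glucose, uridine; timing: 48 h exposure at 37 °C unshaken, dye 2 h RT; technique: Alamar Blue fluorescence, excitation 544 nm, emission 590 nm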

SMILES	activity change, negative = growth inhibition
CC1CCN(CCn2c3ccccc3c3nc4n(c(=O)c32)CCS4)CC1	-17.5% (inactive)
O=C(Cn1c2ccc(F)cc2c2nc3n(c(=O)c21)CCS3)N1CC=CC1	65% (inactive)
O=C(O)Cn1c2ccc(F)cc2c2nc3n(c(=O)c21)CCS3	-8.94% (inactive)
O=C(Cn1c2ccc(F)cc2c2nc3n(c(=O)c21)CCS3)N1CCCC1	15.4% (inactive)
O=C(Cn1c2ccc(F)cc2c2nc3n(c(=O)c21)CCS3)N1CCC(F)(F)CC1	60.6% (inactive)
O=C(Cn1c2ccc(F)cc2c2nc3n(c(=O)c21)CCS3)N1CCC(F)(F)C1	32% (inactive)
O=C(O)Cn1c2ccccc2c2nc3n(c(=O)c21)CCS3	-4.73% (inactive)
COC(=O)Cn1nc(C2CC2)c2ccccc21	-23.8% (inactive)
COC(=O)Cn1nc(-c2cnco2)c2ccccc21	-17.4% (inactive)
COC(=O)n1nc(-c2ccccc2)c2ccccc21	11.4% (inactive)
CCc1nn(CC(=O)OC)c2ccccc12	-7.82% (inactive)
COC(=O)Cn1nc(C(C)(C)C)c2ccccc21	-4.79% (inactive)

Tested on: C. albicans CaCi-8 + fluconazole, Alamar Blue growth, 48 h
Test: as above
Conditions: not given
How it was run: as §1

SMILES	AC50
O=C(Cn1c2ccccc2c2nc3n(c(=O)c21)CCS3)N1CCCC1	1970 nM
COC(=O)Cn1nc(-c2cccc(C)c2)c2ccccc21	702 nM
O=C(Cn1c2ccccc2c2nc3n(c(=O)c21)CCS3)N1CC=CC1	2020 nM
COC(=O)Cn1nc(-c2cccc(F)c2)c2ccccc21	1840 nM
CC1(O)CN(C(=O)Cn2c3ccccc3c3nc4n(c(=O)c32)CCS4)C1	> 26000 nM (inactive)
COC(=O)Cn1nc(-c2cscn2)c2ccccc21	18300 nM
COC(=O)Cn1nc(C2CCCCC2)c2ccccc21	3440 nM
O=C(Cn1c2ccccc2c2nc3n(c(=O)c21)CCS3)N1CCC(F)(F)C1	6690 nM
COC(=O)Cn1nc(-c2cccc(OC)c2)c2ccccc21	607 nM
O=C(Cn1c2ccccc2c2nc3n(c(=O)c21)CCS3)N1CCCCC1	2170 nM
COC(=O)Cn1c2ccc(F)cc2c2nc3n(c(=O)c21)CCS3	2990 nM
c1ccc(-c2nn(Cc3nnco3)c3ccccc23)cc1	21800 nM
